Laboratory results: ChEMBL document CHEMBL5058577, “EUbOPEN Chemogenomics Library 2 (Multiplex)” (2022)

Tested on: U2OS
Experiment: Multiplex assay against U2OS
Assay type: toxicity, cell-based
Conditions: human
Outline: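 Phenotypes for tubulin, mitochondrial mass and membrane permeability are expressed as per cents of healthy-nucleus cells. Cells were stained live at seeding with Hoechst33342, BioTracker Green Microtubule Cytoskeleton Dye, MitoTracker Red and Annexin V Alexa Fluor 680, then imaged after compound addition on a CQ1 microscope at 37°C and 5% CO2. Machine-learning gating in CellPathfinder separated Hoechst high-intensity objects from normal cells, divided normal cells by nuclear state (healthy, pyknosed, fragmented) and divided pyknosed cells into mitotic or apoptotic.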

[1] = 12 h, 1 µM, compound concentration 1 uM, replicate 1
[2] = 12 h, 1 µM, compound concentration 1 uM, replicate 2
[3] = 12 h, 10 µM, compound concentration 10 uM, replicate 1
[4] = 12 h, 10 µM, compound concentration 10 uM, replicate 2
[5] = 24 h, 1 µM, compound concentration 1 uM, replicate 1
[6] = 24 h, 1 µM, compound concentration 1 uM, replicate 2
[7] = 24 h, 10 µM, compound concentration 10 uM, replicate 1
[8] = 24 h, 10 µM, compound concentration 10 uM, replicate 2
[9] = 48 h, 1 µM, compound concentration 1 uM, replicate 1
[10] = 48 h, 1 µM, compound concentration 1 uM, replicate 2
[11] = 48 h, 10 µM, compound concentration 10 uM, replicate 1
[12] = 48 h, 10 µM, compound concentration 10 uM, replicate 2

CC(C)(C)c1cc(NC(=O)Nc2ccc(-c3cn4c(n3)sc3cc(OCCN5CCOCC5)ccc34)cc2)no1 [QUIZARTINIB]
Population Apoptotic (%) [1]: 48% | Population Fragmented Nuclei (%) [1]: 24% | Population Healthy Nuclei (%) [1]: 61% | Population Hoechst High Intensity Objects (%) [1]: 6% | Population Membrane Permeable-Phenotype (%) [1]: 13% | Population Mitochondria Different-Phenotype (%) [1]: 4% | Population Mitotic Cells (%) [1]: 51% | Population Normal (%) [1]: 93% | Population Pyknosed Nuclei (%) [1]: 14% | Population Tubulin-Different-Phenotype (%) [1]: 8% | Total Cell Count [1]: 213 | Population Apoptotic (%) [2]: 78% | Population Fragmented Nuclei (%) [2]: 17% | Population Healthy Nuclei (%) [2]: 70% | Population Hoechst High Intensity Objects (%) [2]: 1% | Population Membrane Permeable-Phenotype (%) [2]: 6% | Population Mitochondria Different-Phenotype (%) [2]: 6% | Population Mitotic Cells (%) [2]: 21% | Population Normal (%) [2]: 98% | Population Pyknosed Nuclei (%) [2]: 11% | Population Tubulin-Different-Phenotype (%) [2]: 4% | Total Cell Count [2]: 119 | Population Apoptotic (%) [3]: 58% | Population Fragmented Nuclei (%) [3]: 30% | Population Healthy Nuclei (%) [3]: 47% | Population Hoechst High Intensity Objects (%) [3]: 13% | Population Membrane Permeable-Phenotype (%) [3]: 85% | Population Mitochondria Different-Phenotype (%) [3]: 26% | Population Mitotic Cells (%) [3]: 41% | Population Normal (%) [3]: 86% | Population Pyknosed Nuclei (%) [3]: 21% | Population Tubulin-Different-Phenotype (%) [3]: 76% | Total Cell Count [3]: 197 | Population Apoptotic (%) [4]: 23% | Population Fragmented Nuclei (%) [4]: 11% | Population Healthy Nuclei (%) [4]: 65% | Population Hoechst High Intensity Objects (%) [4]: 6% | Population Membrane Permeable-Phenotype (%) [4]: 62% | Population Mitochondria Different-Phenotype (%) [4]: 33% | Population Mitotic Cells (%) [4]: 76% | Population Normal (%) [4]: 94% | Population Pyknosed Nuclei (%) [4]: 22% | Population Tubulin-Different-Phenotype (%) [4]: 54% | Total Cell Count [4]: 100 | Population Apoptotic (%) [5]: 57% | Population Fragmented Nuclei (%) [5]: 25% | Population Healthy Nuclei (%) [5]: 56% | Population Hoechst High Intensity Objects (%) [5]: 2% | Population Membrane Permeable-Phenotype (%) [5]: 15% | Population Mitochondria Different-Phenotype (%) [5]: 8% | Population Mitotic Cells (%) [5]: 42% | Population Normal (%) [5]: 97% | Population Pyknosed Nuclei (%) [5]: 17% | Population Tubulin-Different-Phenotype (%) [5]: 7% | Total Cell Count [5]: 234 | Population Apoptotic (%) [6]: 62% | Population Fragmented Nuclei (%) [6]: 15% | Population Healthy Nuclei (%) [6]: 72% | Population Hoechst High Intensity Objects (%) [6]: 0% | Population Membrane Permeable-Phenotype (%) [6]: 9% | Population Mitochondria Different-Phenotype (%) [6]: 4% | Population Mitotic Cells (%) [6]: 37% | Population Normal (%) [6]: 99% | Population Pyknosed Nuclei (%) [6]: 12% | Population Tubulin-Different-Phenotype (%) [6]: 5% | Total Cell Count [6]: 134 | Population Apoptotic (%) [7]: 63% | Population Fragmented Nuclei (%) [7]: 34% | Population Healthy Nuclei (%) [7]: 34% | Population Hoechst High Intensity Objects (%) [7]: 11% | Population Membrane Permeable-Phenotype (%) [7]: 55% | Population Mitochondria Different-Phenotype (%) [7]: 38% | Population Mitotic Cells (%) [7]: 36% | Population Normal (%) [7]: 88% | Population Pyknosed Nuclei (%) [7]: 30% | Population Tubulin-Different-Phenotype (%) [7]: 45% | Total Cell Count [7]: 195 | Population Apoptotic (%) [8]: 51% | Population Fragmented Nuclei (%) [8]: 10% | Population Healthy Nuclei (%) [8]: 58% | Population Hoechst High Intensity Objects (%) [8]: 2% | Population Membrane Permeable-Phenotype (%) [8]: 40% | Population Mitochondria Different-Phenotype (%) [8]: 32% | Population Mitotic Cells (%) [8]: 48% | Population Normal (%) [8]: 97% | Population Tubulin-Different-Phenotype (%) [8]: 30% | Total Cell Count [8]: 96 | Population Apoptotic (%) [9]: 60% | Population Fragmented Nuclei (%) [9]: 21% | Population Healthy Nuclei (%) [9]: 61% | Population Hoechst High Intensity Objects (%) [9]: 3% | Population Membrane Permeable-Phenotype (%) [9]: 7% | Population Mitochondria Different-Phenotype (%) [9]: 2% | Population Mitotic Cells (%) [9]: 39% | Population Normal (%) [9]: 96% | Population Pyknosed Nuclei (%) [9]: 16% | Population Tubulin-Different-Phenotype (%) [9]: 3% | Total Cell Count [9]: 297 | Population Apoptotic (%) [10]: 73% | Population Fragmented Nuclei (%) [10]: 16% | Population Healthy Nuclei (%) [10]: 72% | Population Hoechst High Intensity Objects (%) [10]: 2% | Population Membrane Permeable-Phenotype (%) [10]: 9% | Population Mitochondria Different-Phenotype (%) [10]: 7% | Population Mitotic Cells (%) [10]: 26% | Population Normal (%) [10]: 97% | Population Pyknosed Nuclei (%) [10]: 10% | Population Tubulin-Different-Phenotype (%) [10]: 6% | Total Cell Count [10]: 180 | Population Apoptotic (%) [11]: 72% | Population Fragmented Nuclei (%) [11]: 33% | Population Healthy Nuclei (%) [11]: 25% | Population Hoechst High Intensity Objects (%) [11]: 9% | Population Membrane Permeable-Phenotype (%) [11]: 41% | Population Mitochondria Different-Phenotype (%) [11]: 33% | Population Mitotic Cells (%) [11]: 27% | Population Normal (%) [11]: 90% | Population Pyknosed Nuclei (%) [11]: 40% | Population Tubulin-Different-Phenotype (%) [11]: 33% | Total Cell Count [11]: 219 | Population Apoptotic (%) [12]: 56% | Population Fragmented Nuclei (%) [12]: 19% | Population Healthy Nuclei (%) [12]: 48% | Population Hoechst High Intensity Objects (%) [12]: 5% | Population Membrane Permeable-Phenotype (%) [12]: 35% | Population Mitotic Cells (%) [12]: 43% | Population Normal (%) [12]: 94% | Population Pyknosed Nuclei (%) [12]: 32% | Population Tubulin-Different-Phenotype (%) [12]: 28% | Total Cell Count [12]: 98
